Calls of active or inactive are those of the source. The calls are words filed in the database; no cut-off is given here.
Legend:
[1] = Absorption property of the compound in DMSO assessed as Q band maximum absorption wavelength by UV-visible spectrophotometric method; format: physicochemical
Summary of the method: (§1)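 UV–visible absorption spectra recorded in DMSO at concentrations 1, 2, 4, 6, 8, 10 µM, with the concentration dependence used to follow aggregation.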

[2] = Dark toxicity in human HeLa cells assessed as reduction in cell viability after 24 hrs by MTT assay; format: cell-based
Summary of the method: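 HeLa cells in DMEM with 10% FBS (37 °C, 5% CO2) were seeded at 2 × 10^4 cells/well and attached for 24 h. Compound at a range of final concentrations was taken up for 24 h in the dark, cells were washed with PBS and left unirradiated. MTT viability was read 24 h later as % survival normalised to no-drug cells. Triplicate experiments.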

[3] = Induction of singlet oxygen generation in DMF solution assessed as singlet oxygen quantum yield irradiated with 650 nanometer laser light by DPBF-based assay; format: functional
[4] = Emission property of the compound in DMSO assessed as maximum excited state emission wavelength at 4 uM by fluorescence spectrophotometric method; format: physicochemical
Summary of the method: (§2)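 Fluorescence spectra recorded on a spectrofluorometer with slits of 1 nm for excitation and 1 or 2 nm for emission.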

HeLa [5] = assay: Phototoxicity against human HeLa cells assessed as reduction in cell viability preincubated for 24 hrs followed by irradiated with 16 J/cm2 of 650 nanometer laser light measured after 24 hrs by MTT assay; format: functional, cell-based; conditions: light or radiation study
Summary of the method: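 HeLa cells at 2 × 10^4 cells/well were attached for 24 h and given compound at a range of final concentrations for 24 h in the dark. After two PBS washes, cells were irradiated with a 650 nm Nd:YAG laser (doses 0–16 J/cm²). MTT viability was read 24 h later as % survival normalised to no-drug cells. Triplicate experiments.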

[6] = Absorption property of the compound in DMSO assessed as Q band molar attenuation coefficient by UV-visible spectrophotometric method; format: physicochemical; summary of the method: as §1
[7] = Absorption property of the compound in DMSO assessed as Q band absorption coefficient by UV-visible spectrophotometric method; format: physicochemical; summary of the method: as §1
[8] = Absorption property of the compound in DMSO assessed as Q band wavelength molar absorption coefficient by UV-visible spectrophotometric method; format: physicochemical; summary of the method: as §1
[9] = Absorption property of the compound in DMSO assessed as soret band absorption coefficient by UV-visible spectrophotometric method; format: physicochemical; summary of the method: as §1
[10] = Emission property of the compound in DMSO assessed as stokes shift by fluorescence spectrophotometric method; format: physicochemical; summary of the method: as §2
[11] = Absorption property of the compound in DMSO assessed as soret band maximum absorption wavelength by UV-visible spectrophotometric method; format: physicochemical; summary of the method: as §1
[12] = Emission property of the compound in DMSO assessed as maximum emission wavelength at 4 uM by fluorescence spectrophotometric method; format: physicochemical; summary of the method: as §2
[13] = Absorption property of the compound in DMSO assessed as soret band wavelength molar absorption coefficient by UV-visible spectrophotometric method; format: physicochemical; summary of the method: as §1
[14] = Drug localization in nuclear membrane of human HeLa cells at 5 uM incubated for 4 hrs in dark by Hoechst 33342 staining based confocal fluorescence microscopy; format: ADME, cell membranes
Summary of the method: (§3)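 HeLa cells at 1 × 10^5 cells/mL on poly-L-lysine coverslips for 24 h, then 5 µM drug for 4 h in the dark at 37 °C. Nuclei were stained with Hoechst 33342 for 10 min at 37 °C, and cells fixed in 4% paraformaldehyde at 4 °C for 30 min. Confocal imaging: drug excited at 417 nm, emission 600–700 nm; Hoechst excited at 350 nm, emission 450–500 nm.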

[15] = Drug localization in cytoplasm of human HeLa cells at 5 uM incubated for 4 hrs in dark by Hoechst 33342 staining based confocal fluorescence microscopy; format: ADME, subcellular; summary of the method: as §3
HeLa [16] = assay: Photodynamic antitumor activity against human HeLa cells xenografted in BALB/c nude mouse assessed as reduction in tumor volume at 5 mg/kg, iv followed by laser light irradiation at 100 J/cm2

| Structure (SMILES) | Activity [1] | IC50 at 24 h [2] | Activity [3] | Activity [4] | IC50 (HeLa [5]) | Activity [6] | Activity [7] | Activity [8] | Activity [9] | Activity [10] | Activity [11] | Activity [12] | Activity [13] | Drug uptake [14] | Drug uptake [15] | Activity (HeLa [16]) |
| --- | --- | --- | --- | --- | --- | --- | --- | --- | --- | --- | --- | --- | --- | --- | --- | --- |
| C1=Cc2nc1c(-c1ccccc1)c1ccc([nH]1)c(-c1ccccc1)c1nc(c(-c3ccccc3)c3ccc([nH]3)c2-c2ccccc2)C(N2CCOCC2)=C1 | 596 nm | 93.4 µM | 0.25 | 417 nm | 5.06 µM | 0.56 10^4/M/cm | 0.69 10^4/M/cm | 650 nm | 16.08 10^4/M/cm | 13 nm | 417 nm | 663 nm | 522 nm | – | – | – |
| COC(C)c1c(C)c2cc3nc(cc4[nH]c(cc5nc(cc1[nH]2)C(C)=C5C(C)O)c(C)c4CCC(=O)O)C(CCC(=O)O)=C3C (centres undefined) | – | 345 µM | 0.18 | – | 9.46 µM | – | – | – | – | – | – | – | – | – | – | – |
| Clc1ccc(-c2c3nc(c(-c4ccc(Cl)cc4)c4ccc([nH]4)c(-c4ccc(Cl)cc4)c4nc(c(-c5ccc(Cl)cc5)c5ccc2[nH]5)C=C4N2CCCC2)C=C3)cc1 | 594 nm | 81.6 µM | 0.2 | 412 nm | 6.43 µM | 0.67 10^4/M/cm | 0.73 10^4/M/cm | 648 nm | 14.75 10^4/M/cm | 17 nm | 412 nm | 665 nm | 521 nm | – | – | – |
| COc1ccc(-c2c3nc(c(-c4ccc(OC)cc4)c4ccc([nH]4)c(-c4ccc(OC)cc4)c4nc(c(-c5ccc(OC)cc5)c5ccc2[nH]5)C=C4N2CCCC2)C=C3)cc1 | 603 nm | 387 µM | 0.56 | 417 nm | 4.38 µM | 0.54 10^4/M/cm | 0.68 10^4/M/cm | 668 nm | 13.43 10^4/M/cm | 15 nm | 417 nm | 683 nm | 535 nm | Active | Active | Active |
| C1=Cc2nc1c(-c1ccccc1)c1ccc([nH]1)c(-c1ccccc1)c1nc(c(-c3ccccc3)c3ccc([nH]3)c2-c2ccccc2)C(N2CCCCC2)=C1 | 596 nm | 110 µM | 0.19 | 412 nm | 5.56 µM | 0.16 10^4/M/cm | 0.27 10^4/M/cm | 650 nm | 8.32 10^4/M/cm | 19 nm | 412 nm | 669 nm | 524 nm | – | – | – |
| Cc1ccc(-c2c3nc(c(-c4ccc(C)cc4)c4ccc([nH]4)c(-c4ccc(C)cc4)c4nc(c(-c5ccc(C)cc5)c5ccc2[nH]5)C=C4N2CCCC2)C=C3)cc1 | 602 nm | 280 µM | 0.54 | 414 nm | 5.33 µM | 0.34 10^4/M/cm | 0.58 10^4/M/cm | 666 nm | 16.52 10^4/M/cm | 4 nm | 414 nm | 671 nm | 531 nm | – | – | – |
| C1=Cc2nc1c(-c1ccccc1)c1ccc([nH]1)c(-c1ccccc1)c1nc(c(-c3ccccc3)c3ccc([nH]3)c2-c2ccccc2)C(N2CCCC2)=C1 | 601 nm | 172 µM | 0.43 | 412 nm | 4.56 µM | 0.25 10^4/M/cm | 0.44 10^4/M/cm | 664 nm | 14.53 10^4/M/cm | 1 nm | 412 nm | 665 nm | 528 nm | – | – | – |
